Experimental data taken from ChEMBL document CHEMBL3407470, “Synthesis, biological evaluation and 3D-QSAR studies of novel 5-phenyl-1H-pyrazol cinnamamide derivatives as novel antitubulin agents” (Eur J Med Chem, 2015).

molecular target: Tubulin (Bos taurus, UniProt Q6B856+Q862L2+Q862F3); assay: Inhibition of bovine brain tubulin polymerization incubated for 20 mins by spectrophotometry; settings: not given

| IC50 [nM] | pIC50 | SMILES |
| --- | --- | --- |
| 1850 | 5.733 | O=C(/C=C/c1ccc(F)cc1)Nc1cc(-c2ccccc2)[nH]n1 |
| 3020 | 5.52 | Cc1ccc(/C=C/C(=O)Nc2cc(-c3ccccc3)[nH]n2)cc1 |
| 2550 | 5.593 | O=C(/C=C/c1ccccc1)Nc1cc(-c2ccc(Br)cc2)[nH]n1 |
| 1240 | 5.907 | O=C(/C=C/c1ccc([N+](=O)[O-])cc1)Nc1cc(-c2ccc(Br)cc2)[nH]n1 |
| 2760 | 5.56 | Cc1ccc(/C=C/C(=O)Nc2cc(-c3ccc(Br)cc3)[nH]n2)cc1 |
| 2550 | 5.593 | Cc1ccc(-c2cc(NC(=O)/C=C/c3ccc(Br)cc3)n[nH]2)cc1 |
| 1640 | 5.785 | COc1ccc(/C=C\C(=O)Nc2cc(-c3ccccc3)[nH]n2)cc1 |
| 2150 | 5.668 | Cc1ccc(-c2cc(NC(=O)/C=C/c3ccc(Cl)cc3)n[nH]2)cc1 |
| 1530 | 5.815 | Cc1ccc(-c2cc(NC(=O)/C=C/c3ccc(C(F)(F)F)cc3)n[nH]2)cc1 |
| 1920 | 5.717 | Cc1ccc(-c2cc(NC(=O)/C=C/c3ccc(F)cc3)n[nH]2)cc1 |
| 2840 | 5.547 | O=C(/C=C/c1ccccc1)Nc1cc(-c2ccccc2)[nH]n1 |
| 1760 | 5.754 | COc1ccc(/C=C/C(=O)Nc2cc(-c3ccc(C)cc3)[nH]n2)cc1 |
| 1620 | 5.79 | Cc1ccc(-c2cc(NC(=O)/C=C/c3ccc([N+](=O)[O-])cc3)n[nH]2)cc1 |

test system: not listed separately; assay: Antiproliferative activity against mouse B16F10 cells after 48 hrs by MTT assay; format: functional, cell-based; settings: B16-F10, 48 h
How it was run: (§1)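 Cells grown to log phase in RPMI 1640 with 10% FBS, seeded at 2×10^4 cells/mL and allowed 24 h at 37 °C, 5% CO₂ before treatment. Compounds at pre-set concentrations, colchicine and CA-4 as references, exposed 48 h. MTT added (2.5 mg/mL in PBS) for 4 h, then SDS/isobutyl alcohol/HCl extraction overnight; OD at 570 nm. Triplicate wells per concentration; values averaged from at least three separate runs.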

| SMILES | IC50 [nM] |
| --- | --- |
| O=C(/C=C/c1ccc(F)cc1)Nc1cc(-c2ccccc2)[nH]n1 | 1250 |
| Cc1ccc(/C=C/C(=O)Nc2cc(-c3ccccc3)[nH]n2)cc1 | 1680 |
| O=C(/C=C/c1ccccc1)Nc1cc(-c2ccc(Br)cc2)[nH]n1 | 1270 |
| O=C(/C=C/c1ccc([N+](=O)[O-])cc1)Nc1cc(-c2ccc(Br)cc2)[nH]n1 | 630 |
| Cc1ccc(/C=C/C(=O)Nc2cc(-c3ccc(Br)cc3)[nH]n2)cc1 | 1480 |
| Cc1ccc(-c2cc(NC(=O)/C=C/c3ccc(Br)cc3)n[nH]2)cc1 | 1570 |
| COc1ccc(/C=C\C(=O)Nc2cc(-c3ccccc3)[nH]n2)cc1 | 950 |
| Cc1ccc(-c2cc(NC(=O)/C=C/c3ccc(Cl)cc3)n[nH]2)cc1 | 1520 |
| Cc1ccc(-c2cc(NC(=O)/C=C/c3ccc(C(F)(F)F)cc3)n[nH]2)cc1 | 1210 |
| Cc1ccc(-c2cc(NC(=O)/C=C/c3ccc(F)cc3)n[nH]2)cc1 | 1430 |
| O=C(/C=C/c1ccccc1)Nc1cc(-c2ccccc2)[nH]n1 | 1560 |
| COc1ccc(/C=C/C(=O)Nc2cc(-c3ccc(C)cc3)[nH]n2)cc1 | 1370 |
| Cc1ccc(-c2cc(NC(=O)/C=C/c3ccc([N+](=O)[O-])cc3)n[nH]2)cc1 | 1320 |

test system: A549; assay: Antiproliferative activity against human A549 cells after 48 hrs by MTT assay; format: functional, cell-based; settings: A549, 48 h; how it was run: as §1

| IC50 [nM] | SMILES |
| --- | --- |
| 1220 | O=C(/C=C/c1ccc(F)cc1)Nc1cc(-c2ccccc2)[nH]n1 |
| 1770 | Cc1ccc(/C=C/C(=O)Nc2cc(-c3ccccc3)[nH]n2)cc1 |
| 1440 | O=C(/C=C/c1ccccc1)Nc1cc(-c2ccc(Br)cc2)[nH]n1 |
| 740 | O=C(/C=C/c1ccc([N+](=O)[O-])cc1)Nc1cc(-c2ccc(Br)cc2)[nH]n1 |
| 1620 | Cc1ccc(/C=C/C(=O)Nc2cc(-c3ccc(Br)cc3)[nH]n2)cc1 |
| 1590 | Cc1ccc(-c2cc(NC(=O)/C=C/c3ccc(Br)cc3)n[nH]2)cc1 |
| 1060 | COc1ccc(/C=C\C(=O)Nc2cc(-c3ccccc3)[nH]n2)cc1 |
| 1490 | Cc1ccc(-c2cc(NC(=O)/C=C/c3ccc(Cl)cc3)n[nH]2)cc1 |
| 1020 | Cc1ccc(-c2cc(NC(=O)/C=C/c3ccc(C(F)(F)F)cc3)n[nH]2)cc1 |
| 1250 | Cc1ccc(-c2cc(NC(=O)/C=C/c3ccc(F)cc3)n[nH]2)cc1 |
| 1580 | O=C(/C=C/c1ccccc1)Nc1cc(-c2ccccc2)[nH]n1 |
| 1190 | COc1ccc(/C=C/C(=O)Nc2cc(-c3ccc(C)cc3)[nH]n2)cc1 |
| 1130 | Cc1ccc(-c2cc(NC(=O)/C=C/c3ccc([N+](=O)[O-])cc3)n[nH]2)cc1 |

test system: MCF7; assay: Antiproliferative activity against human MCF7 cells after 48 hrs by MTT assay; format: functional, cell-based; settings: MCF7, 48 h; how it was run: as §1

| IC50 [nM] | SMILES |
| --- | --- |
| 840 | O=C(/C=C/c1ccc(F)cc1)Nc1cc(-c2ccccc2)[nH]n1 |
| 1780 | Cc1ccc(/C=C/C(=O)Nc2cc(-c3ccccc3)[nH]n2)cc1 |
| 1120 | O=C(/C=C/c1ccccc1)Nc1cc(-c2ccc(Br)cc2)[nH]n1 |
| 560 | O=C(/C=C/c1ccc([N+](=O)[O-])cc1)Nc1cc(-c2ccc(Br)cc2)[nH]n1 |
| 1170 | Cc1ccc(/C=C/C(=O)Nc2cc(-c3ccc(Br)cc3)[nH]n2)cc1 |
| 1370 | Cc1ccc(-c2cc(NC(=O)/C=C/c3ccc(Br)cc3)n[nH]2)cc1 |
| 720 | COc1ccc(/C=C\C(=O)Nc2cc(-c3ccccc3)[nH]n2)cc1 |
| 1190 | Cc1ccc(-c2cc(NC(=O)/C=C/c3ccc(Cl)cc3)n[nH]2)cc1 |
| 720 | Cc1ccc(-c2cc(NC(=O)/C=C/c3ccc(C(F)(F)F)cc3)n[nH]2)cc1 |
| 950 | Cc1ccc(-c2cc(NC(=O)/C=C/c3ccc(F)cc3)n[nH]2)cc1 |
| 1360 | O=C(/C=C/c1ccccc1)Nc1cc(-c2ccccc2)[nH]n1 |
| 860 | COc1ccc(/C=C/C(=O)Nc2cc(-c3ccc(C)cc3)[nH]n2)cc1 |
| 840 | Cc1ccc(-c2cc(NC(=O)/C=C/c3ccc([N+](=O)[O-])cc3)n[nH]2)cc1 |
